Measurements published in ChEMBL document CHEMBL3797104, “Triazole tethered C5-curcuminoid-coumarin based molecular hybrids as novel antitubulin agents: Design, synthesis, biological investigation and docking studies” (Eur J Med Chem, 2016).
Activity calls are given as the source filed them. No cut-off for these calls is given here.

Experiments:
PC-3 = assay: (§1) Cytotoxicity against human PC3 cells assessed as growth inhibition at 50 uM after 48 hrs by SRB assay; assay type: functional
Outline: (§2)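 Single-concentration screen at 50 µM. Cells grew 24 h at 37 °C, then had 48 h exposure in complete medium.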

[1] = Cytotoxicity against human THP1 cells assessed as growth inhibition at 50 uM after 48 hrs by SRB assay; assay type: functional; conditions: THP-1, 48 h, read-out: GI; outline: as §2
[2] = Cytotoxicity against human HCT116 cells assessed as growth inhibition at 50 uM after 48 hrs by SRB assay; assay type: functional; conditions: HCT-116, 48 h, read-out: GI; outline: as §2
[3] = Cytotoxicity against human COLO205 cells assessed as growth inhibition at 50 uM after 48 hrs by SRB assay; assay type: functional; conditions: COLO 205, 48 h, read-out: GI; outline: as §2
[4] = as §1; assay type: functional; conditions: PC-3, 48 h, read-out: GI; outline: as §2
[5] = Cytotoxicity against human COLO205 cells after 48 hrs by SRB assay; assay type: functional, cell-based; conditions: COLO 205, 48 h
Outline: (§3)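 SRB assay in 96-well plates. Cells were seeded and grown 24 h at 37 °C in a CO2 incubator, then given test material in complete medium for a further 48 h. Cells were fixed with cold 50% TCA for 1 h at 4 °C, stained 30 min with 0.4% SRB in 1% acetic acid, and washed with […]. IC50 was taken from multi-concentration testing, run only for hybrids giving >70% inhibition at 50 µM in at least one line.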

[6] = Cytotoxicity against human THP1 cells after 48 hrs by SRB assay; assay type: functional, cell-based; conditions: THP-1, 48 h; outline: as §3
[7] = Cytotoxicity against human HCT116 cells after 48 hrs by SRB assay; assay type: functional, cell-based; conditions: HCT-116, 48 h; outline: as §3

Compound	growth inhibition (GI) (PC-3)	inhibition of growth at 50 µM [1]	inhibition of growth at 50 µM [2]	inhibition of growth at 50 µM [3]	inhibition of growth at 50 µM [4]	IC50 [5]	IC50 [6]	IC50 [7]
COc1ccccc1/C=C/C(=O)/C=C/c1ccc(OCc2cn(CCCCOc3cc(=O)oc4ccccc34)nn2)c(OC)c1	inactive	40%	43%	47%	–	–	–	–
COc1ccc(/C=C/C(=O)/C=C/c2ccc(OCc3cn(CCCCOc4cc(=O)oc5ccccc45)nn3)c(OC)c2)cc1	inactive	45%	40%	49%	–	–	–	–
COc1cc(/C=C/C(=O)/C=C/c2ccccc2)ccc1OCc1cn(CCCCOc2cc(=O)oc3ccccc23)nn1	inactive	36%	34%	31%	–	–	–	–
COc1ccc(/C=C/C(=O)/C=C/c2ccc(OCc3cn(CCCCOc4cc(=O)oc5ccccc45)nn3)c(OC)c2)cc1OC	inactive	59%	55%	53%	–	–	–	–
COc1ccc(/C=C/C(=O)/C=C/c2ccc(OCc3cn(CCCCCOc4cc(=O)oc5ccccc45)nn3)c(OC)c2)cc1OC	inactive	47%	45%	43%	–	–	–	–
COc1cccc(/C=C/C(=O)/C=C/c2ccc(OCc3cn(CCCOc4cc(=O)oc5ccccc45)nn3)c(OC)c2)c1	inactive	58%	55%	52%	–	–	–	–
COc1cc(/C=C/C(=O)/C=C/c2cccs2)ccc1OCc1cn(CCOc2cc(=O)oc3ccccc23)nn1	–	76%	71%	66%	12%	11.4 µM	7.14 µM	9.29 µM
COc1cc(/C=C/C(=O)/C=C/c2cccs2)ccc1OCc1cn(CCCCCOc2cc(=O)oc3ccccc23)nn1	inactive	34%	31%	30%	–	–	–	–
COc1cc(/C=C/C(=O)/C=C/c2cc(OC)c(OC)c(OC)c2)ccc1OCc1cn(CCCCCOc2cc(=O)oc3ccccc23)nn1	inactive	55%	53%	51%	–	–	–	–
COc1ccccc1/C=C/C(=O)/C=C/c1ccc(OCc2cn(CCCCCOc3cc(=O)oc4ccccc34)nn2)c(OC)c1	inactive	37%	33%	30%	–	–	–	–
COc1cc(/C=C/C(=O)/C=C/c2ccccc2)ccc1OCc1cn(CCCOc2cc(=O)oc3ccccc23)nn1	inactive	48%	45%	43%	–	–	–	–
COc1cccc(/C=C/C(=O)/C=C/c2ccc(OCc3cn(CCCCCOc4cc(=O)oc5ccccc45)nn3)c(OC)c2)c1	inactive	37%	36%	34%	–	–	–	–
COc1cc(/C=C/C(=O)/C=C/c2ccco2)ccc1OCc1cn(CCOc2cc(=O)oc3ccccc23)nn1	–	78%	72%	68%	14%	11.8 µM	7.87 µM	9.18 µM
COc1cc(/C=C/C(=O)/C=C/c2cccc3ccccc23)ccc1OCc1cn(CCCCCOc2cc(=O)oc3ccccc23)nn1	inactive	44%	42%	40%	–	–	–	–
COc1cccc(/C=C/C(=O)/C=C/c2ccc(OCc3cn(CCOc4cc(=O)oc5ccccc45)nn3)c(OC)c2)c1	–	77%	70%	69%	13%	11.9 µM	7.13 µM	9.76 µM
COc1cc(/C=C/C(=O)/C=C/c2cccs2)ccc1OCc1cn(CCCOc2cc(=O)oc3ccccc23)nn1	inactive	54%	58%	55%	–	–	–	–
COc1cc(/C=C/C(=O)/C=C/c2cccc3ccccc23)ccc1OCc1cn(CCCCOc2cc(=O)oc3ccccc23)nn1	inactive	54%	56%	50%	–	–	–	–

Compound	growth inhibition (GI) (PC-3)	inhibition of growth at 50 µM [1]	inhibition of growth at 50 µM [2]	inhibition of growth at 50 µM [3]	inhibition of growth at 50 µM [4]	IC50 [5]	IC50 [6]	IC50 [7]
COc1cc(/C=C/C(=O)/C=C/c2cccc3ccccc23)ccc1OCc1cn(CCCOc2cc(=O)oc3ccccc23)nn1	–	71%	66%	64%	8%	12.7 µM	8.41 µM	10.4 µM
COc1cc(/C=C/C(=O)/C=C/c2ccccc2)ccc1OCc1cn(CCCCCOc2cc(=O)oc3ccccc23)nn1	inactive	26%	24%	22%	–	–	–	–
COc1cc(/C=C/C(=O)/C=C/c2ccco2)ccc1OCc1cn(CCCCCOc2cc(=O)oc3ccccc23)nn1	inactive	39%	37%	33%	–	–	–	–
COc1ccc(/C=C/C(=O)/C=C/c2ccc(OCc3cn(CCCOc4cc(=O)oc5ccccc45)nn3)c(OC)c2)cc1	inactive	56%	54%	53%	–	–	–	–
COc1ccc(/C=C/C(=O)/C=C/c2ccc(OCc3cn(CCOc4cc(=O)oc5ccccc45)nn3)c(OC)c2)cc1	–	78%	71%	68%	15%	11.3 µM	7.41 µM	9.29 µM
COc1ccc(/C=C/C(=O)/C=C/c2ccc(OCc3cn(CCCCCOc4cc(=O)oc5ccccc45)nn3)c(OC)c2)cc1	inactive	39%	35%	30%	–	–	–	–
COc1cc(/C=C/C(=O)/C=C/c2cc(OC)c(OC)c(OC)c2)ccc1OCc1cn(CCCOc2cc(=O)oc3ccccc23)nn1	–	79%	76%	74%	12%	10.6 µM	5.43 µM	8.65 µM
COc1cc(/C=C/C(=O)/C=C/c2ccco2)ccc1OCc1cn(CCCOc2cc(=O)oc3ccccc23)nn1	inactive	57%	51%	59%	–	–	–	–
COc1cc(/C=C/C(=O)/C=C/c2cc(OC)c(OC)c(OC)c2)ccc1OCc1cn(CCCCOc2cc(=O)oc3ccccc23)nn1	–	65%	63%	60%	5%	–	–	–
COc1cccc(/C=C/C(=O)/C=C/c2ccc(OCc3cn(CCCCOc4cc(=O)oc5ccccc45)nn3)c(OC)c2)c1	inactive	47%	44%	46%	–	–	–	–
COc1cc(/C=C/C(=O)/C=C/c2ccccc2)ccc1OCc1cn(CCOc2cc(=O)oc3ccccc23)nn1	–	61%	56%	54%	10%	–	–	–
COc1cc(/C=C/C(=O)/C=C/c2ccco2)ccc1OCc1cn(CCCCOc2cc(=O)oc3ccccc23)nn1	inactive	49%	47%	43%	–	–	–	–
COc1ccc(/C=C/C(=O)/C=C/c2ccc(OCc3cn(CCCOc4cc(=O)oc5ccccc45)nn3)c(OC)c2)cc1OC	–	73%	67%	65%	9%	13 µM	8.51 µM	11 µM
COc1ccccc1/C=C/C(=O)/C=C/c1ccc(OCc2cn(CCOc3cc(=O)oc4ccccc34)nn2)c(OC)c1	–	75%	70%	67%	11%	11.5 µM	7.33 µM	9.49 µM
COc1cc(/C=C/C(=O)/C=C/c2cccs2)ccc1OCc1cn(CCCCOc2cc(=O)oc3ccccc23)nn1	inactive	44%	41%	40%	–	–	–	–
COc1ccccc1/C=C/C(=O)/C=C/c1ccc(OCc2cn(CCCOc3cc(=O)oc4ccccc34)nn2)c(OC)c1	inactive	50%	53%	57%	–	–	–	–
